The nature of series [1]: Toxicity in po dosed mouse. It counts as organism-based. As to conditions: in vivo.
For series [2], the system named is WI-38. Put plainly: Senolytic activity against non-senescent human WI38 cells assessed as reduction in cell viability by propidium iodide staining based flow cytometry. In a few lines: (§1)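 WI-38 fibroblasts were grown in DMEM/10% FBS with penicillin/streptomycin at 37 °C, 5% CO2. Low-passage cells (<25 passages) served as non-senescent controls.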
Series [3] deals with WI-38. Put plainly: Senolytic activity against ionizing radiation induced human WI38 senescent cells assessed as reduction in cell viability by propidium iodide staining based flow cytometry. Type of series: functional. The procedure, abridged: as §1
For orientation: A flow cytometer gives signals particle by particle.

Series [4] is described as follows: Selectivity index, ratio of EC50 for non-senescent human WI38 cells to EC50 for ionizing radiation induced human WI38 senescent cells. Type of series: functional, WI-38. The procedure, abridged:
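Human WI-38 fibroblasts were grown in DMEM with 10% FBS and penicillin/streptomycin at 37 °C in 5% CO2. Low-passage cells (<25 passages) served as non-senescent controls. Viability was read by flow cytometry.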

The target in series [5] is T1, Oxidation resistance protein 1 (Homo sapiens) (UniProt Q8N573).
T1 sequence (whole entry): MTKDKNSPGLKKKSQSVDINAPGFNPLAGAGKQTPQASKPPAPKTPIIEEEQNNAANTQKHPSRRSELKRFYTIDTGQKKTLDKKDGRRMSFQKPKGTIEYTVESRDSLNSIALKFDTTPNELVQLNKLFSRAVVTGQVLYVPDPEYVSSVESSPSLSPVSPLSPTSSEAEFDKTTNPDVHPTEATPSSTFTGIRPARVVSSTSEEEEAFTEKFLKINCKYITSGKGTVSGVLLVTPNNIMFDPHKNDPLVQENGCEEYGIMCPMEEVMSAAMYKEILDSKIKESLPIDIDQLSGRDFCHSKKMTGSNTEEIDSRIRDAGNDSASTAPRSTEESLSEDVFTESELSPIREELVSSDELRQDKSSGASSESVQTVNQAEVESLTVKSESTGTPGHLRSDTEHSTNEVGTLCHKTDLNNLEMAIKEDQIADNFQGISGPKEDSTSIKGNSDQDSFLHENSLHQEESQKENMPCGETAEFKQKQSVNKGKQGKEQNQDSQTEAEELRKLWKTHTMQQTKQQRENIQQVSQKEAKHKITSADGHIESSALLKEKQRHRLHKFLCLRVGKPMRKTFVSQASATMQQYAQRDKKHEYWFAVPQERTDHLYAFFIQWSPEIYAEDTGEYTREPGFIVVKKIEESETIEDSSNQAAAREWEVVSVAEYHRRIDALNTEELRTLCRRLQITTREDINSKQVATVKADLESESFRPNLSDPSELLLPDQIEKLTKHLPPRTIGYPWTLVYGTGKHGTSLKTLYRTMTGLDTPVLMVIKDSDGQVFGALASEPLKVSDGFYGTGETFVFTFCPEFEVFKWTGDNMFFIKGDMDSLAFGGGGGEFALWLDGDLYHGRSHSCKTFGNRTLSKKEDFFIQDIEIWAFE
Put plainly: Induction of OXR1 degradation in ionizing radiation induced human WI38 senescent cells at 5 uM after 24 hrs by Western blot analysis. In a few lines: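 Cells were lysed in RIPA buffer with EDTA/EGTA and proteins were transferred to PVDF. Membranes were blocked in 5% nonfat milk/TBST and probed overnight at 4 °C for OXR1 and β-actin. Bands were quantified; mean ± SEM, n = 3.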
(In western blotting, separated proteins are transferred to a membrane and probed.)

The subject of series [6] is WI-38. The series can be described thus: Induction of ROS production in ionizing radiation induced human WI38 senescent cells up to 64 uM after […] by DHR123 dye based flow cytometry. Type of series: functional, cell-based.
The test system of series [7] is WI-38. Put plainly: Induction of apoptosis in ionizing radiation induced human WI38 senescent cells assessed as live cells at 10 uM after 48 hrs by Annexin V-FITC/propidium iodide staining based flow cytometry (reference value: 87%). Type of series: functional.
For series [8], the system named is WI-38. The series can be described thus: Induction of apoptosis in ionizing radiation induced human WI38 senescent cells assessed as early apoptotic cells at 10 uM after 48 hrs by Annexin V-FITC/propidium iodide staining based flow cytometry (reference value: […]). It counts as functional.
Series [9] relates to WI-38. The series can be described thus: Induction of apoptosis in ionizing radiation induced human WI38 senescent cells assessed as late apoptotic cells at 10 uM after 48 hrs by Annexin V-FITC/propidium iodide staining based flow cytometry (reference value: […]). Type of series: functional.
In series [10] the test system is WI-38. The series can be described thus: Induction of apoptosis in ionizing radiation induced human WI38 senescent cells assessed as necrotic cells at 10 uM after 48 hrs by Annexin V-FITC/propidium iodide staining based flow cytometry (reference value: […]). Type of series: functional.

The source of these data is ChEMBL document CHEMBL4229411, “Senolytic activity of piperlongumine analogues: Synthesis and biological evaluation” (Bioorg Med Chem, 2018).

Active and inactive are the calls of the source. The rule behind the calls is not given here.

By EC50 is commonly meant the concentration needed to bring the measured effect to its halfway point. The compound `COc1cc(/C=C/C(=O)N2CCC=CC2=O)cc(OC)c1OC` [PIPLARTINE] registered an MTD in series [1] of over 1000 mg/kg. Besides, the half-maximal effective concentration (EC50) is 20.3 µM in the series with WI-38 [2] and 8 µM in the series with WI-38 [3]. The “Ratio EC50” value in [4] amounted to 2.5. The result (in series [5]; with WI-38 [6]) was Active.
`C=C1CCCN(C(=O)/C=C/c2cc(OC)c(OC)c(OC)c2)C1=O`: the outcome in [5] was Active.
On the same count and under the same terms, the entry for `C=C1CCN(C(=O)/C=C/c2cc(OC)c(OC)c(OC)c2)C1=O` is “Active”.
`CC(C)[C@H](NC(=O)c1ccc2ccccc2n1)C(=O)N[C@@H](CC(=O)O)C(=O)COc1c(F)cccc1F`: the Activity was 80.9% in the series on WI-38 [7], 7.7% in the series on WI-38 [8], 8% in the series on WI-38 [9] and 3.4% in the series on WI-38 [10].
Turning to `C=C1CCCCN(C(=O)/C=C/c2cc(OC)c(OC)c(OC)c2)C1=O`, the result in series [5] was Active.
